The campaign covered roughly 3,500 compounds. About 1,400 (40%) were called active. So high a share suggests a set chosen from earlier hits. These entries were drawn from the full list. A number with no mark means an inactive call.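 The calls were made as follows: active = activation above the solvent-only control well mean plus 3 SD, averaged across control plates (cut at about 5.2% in these data); inactive = the rest.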
test: GAL4-VP16 luciferase reporter activation, counter-screen for SMARCA2 (BRM) activator project, cell-based, pG5luc, luminescence, high throughput (AID 686939); settings: HEK293 GAL4-VP16 pG5luc reporter, at 9.1 µM, active compounds read high, scaled: DMSO wells 0%, SAHA wells 100%
Summary of the method: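 Material: 293 cells carrying GAL4-VP16 plus UAS-luciferase reporter / Amount: 2,500 transfected 293 cells per well / Times: 24 h exposure, 37 °C, 5% CO2, One-Glo 15 min RT / Measured by: One-Glo luciferase luminescence / Repeats: three replicates per compound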

Row | SMILES | activation
1 | Cc1nc(N=C(N)N)nc2c(C)cccc12 | 0.25%
2 | Fc1ccc(/C=N/Nc2nc(-c3cccnc3)nc3ccccc23)cc1 | 8.57% (active)
3 | Cc1ccc(F)c(NC(=O)CCc2ccccc2)c1 | 5.92% (active)
4 | CCc1ccc[n+](-c2nc([O-])sc2C=O)c1 | 0.22%
5 | O=C(Nc1cccc([N+](=O)[O-])c1)c1ccc2c(c1)OCO2 | 8.02% (active)
6 | CC1CCCCN1C(=S)NCc1ccccc1 (stereo not drawn) | -0.22%
7 | O=C(Nc1ccc2c(c1)CCC2)c1ccc(Br)s1 | 5.57% (active)
8 | COc1ccc(S(=O)(=O)NC(C)C(=O)N2CCCCCC2)cc1 (stereo not drawn) | -0.22%
9 | COc1ccc(/C=C/C(=O)Nc2ccc(C34CC5CC(CC(O)(C5)C3)C4)cc2)cc1OC | 16.6% (active)
10 | C/C(CC(=O)NC(C)(C)C)=N\NC(=O)c1ccco1 | 1.25%
11 | COC(=O)Cc1nnn2c1[C@H](C)[C@H](c1ccccc1[N+](=O)[O-])OCC2 | 1.5%
12 | Cc1cc(C)n2nc(CNS(=O)(=O)c3c(F)c(F)c(F)c(F)c3F)nc2n1 | 1.55%
13 | O=C(C1CCC1)N1CCN(S(=O)(=O)c2ccc([N+](=O)[O-])cc2)CC1 | 0.6%
14 | CC(C)c1ccc(NC(=S)NC2CC3C=CC2C3)cc1 (stereo not drawn) | 8.15% (active)
15 | Cc1noc(C)c1/C=N/Nc1ccc2ccccc2n1 | 11.4% (active)
16 | Cc1ccc(N/C=C/C(=O)c2ccccc2)cc1C | 6.49% (active)
17 | CCCn1c(=O)c2ccccc2n2c(SCC(=O)/C(C#N)=C(\C)N)nnc12 | -0.93%
18 | Cc1cc(-c2n[nH]c(=S)n2/N=C/C(Br)=C/c2ccccc2)n[nH]1 | 4.37%
19 | CC(=O)c1sc(NC(=O)c2ccc(C)cc2)nc1C | 8.83% (active)
20 | O=C(CCCc1ccccc1)NCc1ccccc1 | 2.83%
21 | C=C1C(=O)[C@]23C[C@H]1CCC2[C@@]1(C)C(C[C@@H]3O)[C@](C)(C(=O)O)CC[C@@H]1O (stereo partly drawn) | 1.65%
22 | O=C(Nc1nnc(CCc2ccccc2)s1)C1CCCO1 (stereo not drawn) | 0.86%
23 | Cc1ccccc1C1=N/C(=C/c2cccnc2)C(=O)O1 | 0.55%
24 | Cc1n[nH]c(=O)nc1N/N=C/c1cccs1 | 2.94%
25 | CCCCCCOC(=O)NCC(O)c1ccccc1 (stereo not drawn) | 9.46% (active)
26 | COc1ccc(C(CNC(=O)c2ccc(S(=O)(=O)Nc3ccccc3F)cc2)N(C)C)cc1 (stereo not drawn) | -0.57%

Row | SMILES | activation
27 | c1ccc2cc3c(NCCN4CCOCC4)ccnc3cc2c1 | 0.84%
28 | Cc1ccc(C(=O)Nc2nc3ccc(Cl)cc3s2)o1 | 7.07% (active)
29 | O=C(N[C@H]1CC[C@H](CC(=O)N2CCCCC2)O[C@@H]1CO)c1cccc(F)c1 | 0.09%
30 | CN(C)C(CNC(=O)c1ccc(OCc2cn3ccccc3n2)cc1)c1ccco1 (stereo not drawn) | 3.42%
31 | CC(=O)c1sc(N/N=C\c2ccc(C)cc2)nc1C | 6.19% (active)
32 | CC(=O)c1cccc(-c2cnc3c(NC=O)cc(-c4ccc(N5CCN(C)CC5)cc4)cn23)c1 | 2.83%
33 | Cc1ccc(NC(=O)c2cnc(SCC(=O)NCC3CCCO3)n(C)c2=O)cc1 (stereo not drawn) | 3.55%
34 | Cc1noc(C)c1S(=O)(=O)N(C)C[C@H]1Oc2c(NC(=O)Nc3ccc4c(c3)OCO4)cccc2C(=O)N([C@H](C)CO)C[C@@H]1C | 0.03%
35 | COC(=O)c1ccc(NCc2cc(O)ccc2O)cc1 | 5.14% (active)
36 | Cc1cc2oc3ccc(NCCC4CCCN4C)cc3c(=O)c2cc1C (stereo not drawn) | 6.3% (active)
37 | COC(=O)C1C(=O)c2c([nH]c(C(=O)OCCSC)c2C)CC1C (stereo not drawn) | 11.8% (active)
38 | Cc1ccc(NC(=O)c2cc3ccccc3o2)cc1 | 4.91%
39 | COCC(C)n1c(SCc2ccc(C(=O)OC)o2)nc2ccccc2c1=O (stereo not drawn) | 2.22%
40 | COc1ccc2nc(/N=C(\N)NC(=O)Nc3ccccc3)nc(C)c2c1 | -0.04%
41 | COc1ccc(NC(=O)c2sccc2SCC#N)cc1 | 2.71%
42 | O=C1Cc2cc(S(=O)(=O)Nc3cccc(F)c3)ccc2N1 | 1.09%
43 | COc1ccc(-c2cc(-c3ccc(N)cc3)nc(N)c2C#N)cc1OC | 3.72%
44 | Cc1nc(-c2nnc(SCC(=O)Nc3cc(C(F)(F)F)cc(C(F)(F)F)c3)n2C)cs1 | -1.04%
45 | CCOC(=O)c1c(C)[nH]c(C2=NNC(=NC(C)COC)SC2)c1C (stereo not drawn) | 8.27% (active)
46 | COc1ccc(-c2csc(Cc3nc(O)cs3)n2)cc1 | 19.6% (active)
47 | Cc1ccc(-c2nc3ccc(Cl)cn3c2Cc2ccccc2)cc1 | 5.49% (active)
48 | O=C(Nc1ccc2nccnc2c1)c1ccco1 | 6.58% (active)
49 | CN(C)CCNC(=O)c1cccc(-c2cnc3c(NC=O)cc(-c4cccc(C(F)(F)F)c4)cn23)c1 | 1.42%
50 | O=C(O)c1cccc(N=NN2CCCCCC2)c1 | 13.9% (active)
51 | O=C(CSc1nc2ccccc2[nH]1)c1cccs1 | 13.1% (active)
52 | O=C(OCC(=O)c1cccs1)C1=COCCO1 | 7.73% (active)

Row | SMILES | activation
53 | COc1ccc2ccccc2c1CNCc1ccccn1 | 4.06%
54 | CC(=O)Oc1ccc(C(=O)Nc2nccs2)cc1 | 5%
55 | CC(C)Cc1nnc(NC(=O)CCNC(=O)c2ccccc2Cl)s1 | -0.47%
56 | COc1ccc(/C=N/NC(=O)c2cc(-c3cccc(C)c3)nc3ccccc23)cc1O | 7.74% (active)
57 | Cc1ccsc1C(=O)N/N=C/c1ccc([N+](=O)[O-])cc1 | 14.2% (active)
58 | Cc1cc(C)c2nc(NC(=O)C3CCCO3)sc2c1 (stereo not drawn) | 7.97% (active)
59 | COc1ccccc1C1=Nc2cccc3cccc(c23)N1 | 2.12%
60 | COc1ccc(C)cc1S(=O)(=O)N(CC(=O)Nc1cccc([N+](=O)[O-])c1)c1ccc(C)cc1 | -1.27%
61 | CCNC(=S)N1CCN(c2ncccn2)CC1 | -0.27%
62 | CN(C)C(=S)N=c1ssc(=S)n1Cc1ccco1 | 11.9% (active)
63 | O=[N+]([O-])c1ccc2c(c1)Nc1nc3ccccc3nc1N2 | 10.8% (active)
64 | Cc1cc(C(=O)NNC(=S)Nc2ccccc2C)cs1 | 8.68% (active)
65 | O=C(c1cccs1)C1C(c2ccc(Br)cc2)NC(=S)NC1(O)C(F)(F)F (stereo not drawn) | 2.08%
66 | O=C(NC1CCCC1)C(=O)c1c[nH]c2ccccc12 | 6.44% (active)
67 | CC1CCCCC1NC(=O)CN1CCC(O)(c2ccc3c(c2)OCO3)CC1 (stereo not drawn) | 4.35%
68 | Cc1cccc(-n2c(O)c(C=Nc3ccccc3N)c(=O)[nH]c2=O)c1 | 6.14% (active)
69 | Cc1ccc(-n2c(SCC(=O)N3CCC(C(=O)O)CC3)nc3ccccc3c2=O)cc1C | 4.53%
70 | COc1c(O)cc2oc(-c3ccc(O)c(O)c3)cc(=O)c2c1O | 12.4% (active)
71 | CC(C)(C)NC(=O)C(CCc1ccccc1)n1c(=O)c(-c2ccccc2)nc2ccccc21 (stereo not drawn) | 0.34%
72 | Cc1cc(C)c2nc3nc(C)cc(C)c3c(N)c2c1 | 3.96%
73 | Cc1ccc(O)c(CNc2nc3ccccc3n2C)c1 | 1.49%
74 | Cc1cc(C)nc(Nc2n[nH]c(-c3ccccc3N)n2)n1 | 12.3% (active)
75 | CCCCNC(=O)C1CCC(CNS(=O)(=O)c2ccc(NC(C)=O)cc2)CC1 (stereo not drawn) | 0.63%
76 | CCCCn1nnnc1C(c1cc2ccccc2o1)N(C)Cc1ccc(Cl)c(Cl)c1 (stereo not drawn) | 1.67%
77 | Cc1ccc(NC(=O)C(=O)NCc2ccco2)c(C)c1 | 5.75% (active)
78 | O=C(Nc1ccc(NC(=O)c2cccs2)cn1)c1ccco1 | 11.6% (active)

Row | SMILES | activation
79 | COCC1CCN(C(=O)C2CCC(=O)N(Cc3cccc(C(F)(F)F)c3)C2)CC1 (stereo not drawn) | 1.34%
80 | CC(=O)Nc1ccc(Nc2c3ccccc3nc3ccccc23)cc1 | 1.5%
81 | CCN(CC)C(=O)CSc1nnc(-c2cccc(OC)c2)o1 | 2.98%
82 | CCCC(=O)N1c2ccc(-c3csc(N)n3)cc2CC1C (stereo not drawn) | 13.6% (active)
83 | COCn1c(COc2ccccc2)nc2ccccc21 | 3.98%
84 | CCC1CCC/C1=N\NC(=O)c1ccc(Cl)cc1 (stereo not drawn) | 0.4%
85 | COC(=O)c1ccc(/C=C2/C(=O)Oc3ccccc32)cc1 | -0.16%
86 | Cn1cc(/C=C/C(=O)N2CCCC(C(=O)c3ccc(C(F)(F)F)cc3)C2)cn1 (stereo not drawn) | 0.52%
87 | CC(C)C[C@H]1CNC(=O)C(=O)N1C[C@H]1CCCN1C[C@H](Cc1ccc(O)cc1)N1C[C@H](CC(C)C)N(CC2CCCCCC2)C(=O)C1=O | 0.47%
88 | O=C(Nc1cc(=O)[nH]c2ncnn12)c1ccccc1Cl | 0.46%
89 | COc1ccc(C(=O)Nc2ccc3c(c2)OCO3)cc1OC | 10.2% (active)
90 | Cc1c(NC(=O)CSc2cccc3cccnc23)c(=O)n(-c2ccccc2)n1C | -2.03%
91 | Cc1ccc(-c2nc3ccc(Br)cn3c2Cc2ccccc2C(F)(F)F)cc1 | 7.09% (active)
92 | Cc1cc(=O)[nH]c(N/N=C/c2ccc3c(c2)OCCO3)n1 | 3.2%
93 | COc1ccc(C(=O)NC2=NCCS2)c(OC)c1 | 12.2% (active)
94 | CC(C)(C)c1ccc(NC(=O)NCc2ccco2)cc1 | 0.6%
95 | CCCSC(=S)NC1CCS(=O)(=O)C1 (stereo not drawn) | -1.45%
96 | Cc1ccc(Nc2nc(Cl)c(C=O)s2)cc1 | 3.07%
97 | COc1ccc(OCCCC(=O)NCCc2ccccc2)cc1 | 1.27%
98 | COc1ccc(/C(N)=N/OC(=O)Oc2ccccc2)cc1 | -0.09%
99 | CCCOc1ccc(-c2nc(N)n[nH]2)cc1 | 6.36% (active)
100 | CN(C)S(=O)(=O)c1ccc2oc(SCC(=O)Nc3ccccc3F)nc2c1 | 13.2% (active)
101 | Oc1cccc2ccc(/C=C/c3ccc(Br)s3)nc12 | 8.85% (active)
102 | CCN(CC)C(=O)c1sc2nc(-c3ccccc3)ccc2c1N | 11.2% (active)
103 | CCCn1nc(C(=O)Nc2ccc3nc(C)sc3c2)c2ccccc2c1=O | -0.78%
